From the RNAGym collection of RNA variant scans (doi:10.1126/science.aae0568)
This sample holds only a part of the variants without activity.

B1: tRNA (parent)
chain: GUUCCGUUGGCGUAAUGGUAACGCGUCUCCCUCCUAAGGAGAAGACUGCGGGUUCGAGUCCCGUACGGAACG

Variants of: B1
Experiment: yeast fitness relative to wild type (ratio to wild type); higher = fitter; tRNA-Arg(CCU), competitive growth, 37 C, YPD
Method in brief: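 For this measurement, the tRNA-Arg(CCU) gene was varied by chemical synthesis at a 3% per-site mutation rate across 69 sites, and each variant was placed at the native genomic locus in Saccharomyces cerevisiae. The pooled strains went through a 24-hour competition in YPD at 37°C in six parallel replicates, with amplicons from start and end populations read by 100-nucleotide paired-end sequencing. Darwinian fitness relative to wild type followed from the change in each genotype's frequency. Genotypes needed ≥ 100 starting reads, and estimates < 0.5 were set to 0.5.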

Variant | yeast fitness
C29U C33U U35C U54A | ≤ 0.5
U3A A20C A21G | 0.679
G17A C31G G68A | ≤ 0.5
U7C C11G U13G C30U | ≤ 0.5
U3C G50A A65U | 0.652
U8C C46G G67A | 0.674
U7G A14C G63C | ≤ 0.5
A20U G67C | 0.732
G12C U32G C33G | 0.543
C4A U26A U32G A42C A57U | ≤ 0.5
C11U C62U A70G | 0.753
A40U G63A | 0.721
C33U G44C C49U | 0.531
U13G C31G A43U C46G A70U | ≤ 0.5
U32C G39U | 0.911
C24A G39C G51A G63A | ≤ 0.5
A14G G23A A36G C66U | ≤ 0.5
A21G C22A G25A C46U U54A | ≤ 0.5
A36U G50A C61U | ≤ 0.5
C5A U35C | 0.869
U8A G58A | 0.771

Variant | yeast fitness
A45U C46A G63A | 1.06
C24U A40C G52C G67A | ≤ 0.5
A14G C22U C29A | ≤ 0.5
U13C C31G | 0.933
G12C C62G C66U | ≤ 0.5
C22G A36G C55G | ≤ 0.5
G9A U54A | 0.696
C11G G12A C27G | 0.669
A14U U19A G23A A43C A57G U64G | ≤ 0.5
U2G G25A | 0.986
G38C A70G | 0.756
A45U C61U | 0.974
A36U U59C | 0.663
C46G C55G A69G | ≤ 0.5
C11U U26C U47C | 0.799
C5G G25A C61G | 0.564
C4U U26A G38A G63C | ≤ 0.5
U8A C24U A40U A42C A45U C61U | ≤ 0.5
U13A G18C A36G G41C G67A | ≤ 0.5
C4U G39C U59G C62A | ≤ 0.5
C11A G38A U53A | 0.543

Variant | yeast fitness
G17A U32A G67C | 0.6
C4A C22A A69U | 0.528
U2C G6A A42C C66U | ≤ 0.5
A15U U26A C31A | ≤ 0.5
G6C C31U G39A C46G | ≤ 0.5
U13C A20C A40G | ≤ 0.5
C5U A42G G51C G56A | 0.698
U2C C27U A36C | ≤ 0.5
U2A U16G A69C | 0.85
G10A U13A | 0.684
U19C A37C C62A U64C | ≤ 0.5
U26G C62U | 0.842
U3A U7G | 0.734
U32G G50A | 0.714
U26A G63A G68C A69G | ≤ 0.5
G9A G25C A42C | 1
U3G C5U U26A A45C U59C | ≤ 0.5
C33G A45G U64A | 0.586
G41A C46G G50A C62A | 0.537
U16G C22G A37G A43G G68A | ≤ 0.5
G6A A42U | 0.784

Variant | yeast fitness
G12A A42C G50C | ≤ 0.5
A15U A65G C66A G67C | ≤ 0.5
C31G G41A U47C G52C C60U C62G C66G | ≤ 0.5
U3G C30U A43U G48C G68C | ≤ 0.5
C49A C55G | ≤ 0.5
C5A C30G A36G A57U A65U | ≤ 0.5
C29U A65U | 0.754
U8C C31A A42G A43G G68C | 0.559
C34G C49U A65C | 0.532
C11A C49A C66U | ≤ 0.5
U8A G18C C27U G51C C55A C62U A65U A69U | 0.647
U47A C66U | 0.872
U13C A14G C24G G52A C55G A69U | ≤ 0.5
U16A G17A C34U C66U A70U | ≤ 0.5
A15C U19C C31G G56C C66U | ≤ 0.5
C24G U54C G68C | ≤ 0.5
C5A U28C | 0.784
C4A U16A C29G U32C C55U C66U | ≤ 0.5
C60G G68C | 0.603
C24U C31A C33A C34U C46A C62U G67A | ≤ 0.5
